Experimental data taken from ChEMBL document CHEMBL5316336, “Development of Human Carbonic Anhydrase II Heterobifunctional Degraders” (J Med Chem, 2023).
Blank lines part the entries; values can stand above or below the compound they belong to. Calls of active or inactive are those of the source. No cut-off for these calls is given here.

How the values were obtained:
Assay type in all cases: cell-based
[1] = target: T1, Protein cereblon/Carbonic anhydrase 2 (Homo sapiens, UniProt P00918+Q96SW2); experiment: Protac activity at CRBN/CA-2 in HEK293 cells assessed as degradation of carbonic anhydrase-2 at 50 nM preincubated for 1 hr with MG-132 followed by compound addition and measured after 6 hrs by Western blot analysis
Summary of the method: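 HEK293 cells pretreated 1 h with MG-132 at 1 μM, then 50 nM compound for 6 h; hCAII by Western blot, hCAII/β-actin relative to DMSO controls.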

[2] = target: T1, Protein cereblon/Carbonic anhydrase 2; experiment: Protac activity at CRBN/CA-2 in HEK293 cells assessed as degradation of carbonic anhydrase-2 at 50 nM preincubated for 1 hr with lenalidomide followed by compound addition and measured after 6 hrs by Western blot analysis
[3] = target: T1, Protein cereblon/Carbonic anhydrase 2; experiment: Protac activity at CRBN/CA-2 in HEK293 cells assessed as degradation of carbonic anhydrase-2 at 50 nM by Western blot analysis; conditions: time lower 0.0 hrs, time upper […]
Summary of the method: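 HEK293 cells given 50 nM compound for 0–48 h time course; hCAII abundance by Western blot, hCAII/β-actin normalized to DMSO vehicle.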

[4] = target: T1, Protein cereblon/Carbonic anhydrase 2; experiment: Protac activity at CRBN/CA-2 in HEK293 cells assessed as degradation of carbonic anhydrase-2 at 50 pM measured after 24 hrs by Western blot analysis
Summary of the method: (§1)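 HEK293 cells (DMEM, 10% FBS, 37 °C, 5% CO2) plated at 2 × 10⁶/well, dosed in DMSO (0.5% final) 24 h before lysis at ~90% confluency. 30–50 μg lysate protein on SDS-PAGE, blotted with anti-hCAII and anti-β-actin, Cy5 secondary. hCAII/β-actin ratio normalized to DMSO wells, as % DMSO.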

[5] = target: T1, Protein cereblon/Carbonic anhydrase 2; experiment: Protac activity at CRBN/CA-2 in HEK293 cells assessed as degradation of carbonic anhydrase-2 at 50 nM preincubated for 1 hr with acetazolamide followed by compound addition and measured after 6 hrs by Western blot analysis
[6] = target: T1, Protein cereblon/Carbonic anhydrase 2; experiment: Protac activity at CRBN/CA-2 in HEK293 cells assessed as degradation of carbonic anhydrase-2
Summary of the method: (§2)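 Nine-point dose response, 5 pM to 15 μM, in HEK293 cells for 24 h before lysis, three biological replicates; Western blot with hCAII normalized to β-actin and DMSO vehicle. DC50 (95% CI) and DMax from least-squares sigmoidal fit of concentrations below the hook region; log(inhibitor) vs response, three-parameter fit.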

[7] = target: T1, Protein cereblon/Carbonic anhydrase 2; experiment: Protac activity at CRBN/CA-2 in HEK293 cells assessed as degradation of carbonic anhydrase-2 at 15 uM measured after 24 hrs by Western blot analysis relative to control; summary of the method: as §1
[8] = target: T1, Protein cereblon/Carbonic anhydrase 2; experiment: Protac activity at CRBN/CA-2 in HEK293 cells assessed as degradation of carbonic anhydrase-2 measured after 24 hrs by Western blot analysis; conditions: dose <= 15.0 µM; summary of the method: as §2
[9] = target: Carbonic anhydrase 2 (Homo sapiens) (UniProt P00918); experiment: Induction of in carbonic anhydrase-2 HEK293 cells assessed as degradation of carbonic anhydrase-2 at 5 uM measured after 24 hrs by Western blot analysis; summary of the method: as §1

- Activity [1]: inactive
- Activity [2]: inactive
- Activity [3]: Dose-Dependent Effect
- Activity [4]: Active
- Activity [5]: inactive
SMILES: NS(=O)(=O)c1ccc(C(=O)NCCCCCCCCCCCCNc2cccc3c2C(=O)N(C2CCC(=O)NC2=O)C3=O)cc1 (stereo not given)

- EC50 [6]: 5 nM
- Activity [7]: 100%
- Activity [8]: Dose-Dependent Effect
SMILES: NS(=O)(=O)c1ccc(C(=O)NCCCOCCCCOCCCNc2cccc3c2C(=O)N(C2CCC(=O)NC2=O)C3=O)cc1 (stereo not given)

- Activity [9]: inactive
SMILES: CS(=O)(=O)c1ccc(C(=O)NCCCOCCOCCOCCCNc2cccc3c2C(=O)N(C2CCC(=O)NC2=O)C3=O)cc1 (stereo not given)

- Activity [9]: inactive
SMILES: CN1C(=O)CCC(N2C(=O)c3cccc(NCCCOCCOCCOCCCNC(=O)c4ccc(S(N)(=O)=O)cc4)c3C2=O)C1=O (stereo not given)

- EC50 [6]: 245 nM
- Activity [7]: 100%
- Activity [8]: Dose-Dependent Effect
SMILES: NS(=O)(=O)c1ccc(C(=O)NCCCOCCOCCOCCCNc2cccc3c2C(=O)N(C2CCC(=O)NC2=O)C3=O)cc1 (stereo not given)

- Activity [9]: inactive
SMILES: CS(=O)(=O)c1ccc(C(=O)NCCCOCCCCOCCCNc2cccc3c2C(=O)N(C2CCC(=O)NC2=O)C3=O)cc1 (stereo not given)

- Activity [9]: inactive
SMILES: CN1C(=O)CCC(N2C(=O)c3cccc(NCCCOCCCCOCCCNC(=O)c4ccc(S(N)(=O)=O)cc4)c3C2=O)C1=O (stereo not given)
